According to ChEMBL document CHEMBL1165950, “Design and synthesis of new potent anticancer pyrazoles with high FLT3 kinase inhibitory selectivity” (Bioorg Med Chem, 2010):

How the values were obtained:
Assay type in all cases: functional
SF-539 = assay: Cytotoxicity against human SF539 cells assessed as cell growth at 10 uM; conditions: read-out: Activity
Summary of the method: (§1)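 NCI-60 screen: cells grown in RPMI 1640 with 5% FBS and 2 mM L-glutamine, plated at 5000–40,000 cells/well according to doubling time, and preincubated 24 h at 37 °C, 5% CO2. The single 10 µM dose (DMSO stock) was added, then incubated 48 h. Cells were TCA-fixed and stained with 0.4% SRB, read at 515 nm, and growth % calculated against time-zero and control plates.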

SNB-19 = assay: Cytotoxicity against human SNB19 cells assessed as cell growth at 10 uM; conditions: read-out: Activity; summary of the method: as §1
SNB-75 = assay: Cytotoxicity against human SNB75 cells assessed as cell growth at 10 uM; conditions: read-out: Activity; summary of the method: as §1
U-251 = assay: Cytotoxicity against human U251 cells assessed as cell growth at 10 uM; conditions: read-out: Activity; summary of the method: as §1
LOX IMVI = assay: Cytotoxicity against human LOXIMVI cells assessed as cell growth at 10 uM; conditions: read-out: Activity; summary of the method: as §1
Malme-3M = assay: Cytotoxicity against human MALME-3M cells assessed as cell growth at 10 uM; conditions: read-out: Activity; summary of the method: as §1
M14 = assay: Cytotoxicity against human M14 cells assessed as cell growth at 10 uM; conditions: read-out: Activity; summary of the method: as §1
MDA-MB-435 = assay: Cytotoxicity against human MDA-MB-435 cells assessed as cell growth at 10 uM; conditions: read-out: Activity; summary of the method: as §1
SK-MEL-2 = assay: Cytotoxicity against human SK-MEL-2 cells assessed as cell growth at 10 uM; conditions: read-out: Activity; summary of the method: as §1
SK-MEL-28 = assay: Cytotoxicity against human SK-MEL-28 cells assessed as cell growth at 10 uM; conditions: read-out: Activity; summary of the method: as §1
SK-MEL-5 = assay: Cytotoxicity against human SK-MEL-5 cells assessed as cell growth at 10 uM; conditions: read-out: Activity; summary of the method: as §1
UACC-257 = assay: Cytotoxicity against human UACC257 cells assessed as cell growth at 10 uM; conditions: read-out: Activity; summary of the method: as §1
UACC-62 = assay: Cytotoxicity against human UACC62 cells assessed as cell growth at 10 uM; conditions: read-out: Activity; summary of the method: as §1
IGROV-1 = assay: Cytotoxicity against human IGROV1 cells assessed as cell growth at 10 uM; conditions: read-out: Activity
Summary of the method: (§2)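 Single-dose NCI-60 screen at 10 µM. Cells were grown in RPMI 1640 with 5% FBS and 2 mM L-glutamine, then treated for 48 h at 37 °C. Protein was measured by SRB staining with absorbance at 515 nm. Percentage growth was recorded, and inhibition percentage was calculated as 100 minus growth percentage.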

OVCAR-3 = assay: Cytotoxicity against human OVCAR-3 cells assessed as cell growth at 10 uM; conditions: read-out: Activity; summary of the method: as §1
OVCAR-4 = assay: Cytotoxicity against human OVCAR4 cells assessed as cell growth at 10 uM; conditions: read-out: Activity; summary of the method: as §1
OVCAR-5 = assay: Cytotoxicity against human OVCAR5 cells assessed as cell growth at 10 uM; conditions: read-out: Activity; summary of the method: as §1
OVCAR-8 = assay: Cytotoxicity against human OVCAR8 cells assessed as cell growth at 10 uM; conditions: read-out: Activity; summary of the method: as §1
NCI/ADR-RES = assay: Cytotoxicity against human NCI/ADR-RES cells assessed as cell growth at 10 uM; conditions: read-out: Activity; summary of the method: as §1
SK-OV-3 = assay: Cytotoxicity against human SKOV3 cells assessed as cell growth at 10 uM; conditions: read-out: Activity; summary of the method: as §1
786-0 = assay: Cytotoxicity against human 786-0 cells assessed as cell growth at 10 uM; conditions: read-out: Activity; summary of the method: as §2
A498 = assay: Cytotoxicity against human A498 cells assessed as cell growth at 10 uM; conditions: read-out: Activity; summary of the method: as §2
ACHN = assay: Cytotoxicity against human ACHN cells assessed as cell growth at 10 uM; conditions: read-out: Activity; summary of the method: as §2
CAKI-1 = assay: Cytotoxicity against human Caki1 cells assessed as cell growth at 10 uM; conditions: read-out: Activity; summary of the method: as §2
RXF 393 = assay: Cytotoxicity against human RXF393 cells assessed as cell growth at 10 uM; conditions: read-out: Activity; summary of the method: as §1
SN12C = assay: Cytotoxicity against human SN12C cells assessed as cell growth at 10 uM; conditions: read-out: Activity; summary of the method: as §1
TK-10 = assay: Cytotoxicity against human TK10 cells assessed as cell growth at 10 uM; conditions: read-out: Activity; summary of the method: as §1
UO-31 = assay: Cytotoxicity against human UO31 cells assessed as cell growth at 10 uM; conditions: read-out: Activity; summary of the method: as §1
PC-3 = assay: Cytotoxicity against human PC3 cells assessed as cell growth at 10 uM; conditions: read-out: Activity; summary of the method: as §1
DU-145 = assay: Cytotoxicity against human DU145 cells assessed as cell growth at 10 uM; conditions: read-out: Activity; summary of the method: as §2
MCF7 = assay: Cytotoxicity against human MCF7 cells assessed as cell growth at 10 uM; conditions: read-out: Activity; summary of the method: as §1
MDA-MB-231 = assay: Cytotoxicity against human MDA-MB-231 cells assessed as cell growth at 10 uM; conditions: read-out: Activity; summary of the method: as §1
[1] = Cytotoxicity against human Hs 578T cells assessed as cell growth at 10 uM; conditions: read-out: Activity; summary of the method: as §2
BT-549 = assay: Cytotoxicity against human BT549 cells assessed as cell growth at 10 uM; conditions: read-out: Activity; summary of the method: as §2
T47D = assay: Cytotoxicity against human T47D cells assessed as cell growth at 10 uM; conditions: read-out: Activity; summary of the method: as §1
MDA-MB-468 = assay: Cytotoxicity against human MDA-MB-468 cells assessed as cell growth at 10 uM; conditions: read-out: Activity; summary of the method: as §1
[2] = Growth inhibition of human NCI60 cells at 10 uM after 48 hrs by sulforhodamine B assay relative to control; conditions: NCI60, 48 h, read-out: GI
Summary of the method: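 Single-dose NCI screen at 10 µM across the 60-line panel, 48 h exposure at 37 °C after a 24 h preincubation. Adherent cells were fixed with cold TCA and stained with 0.4% SRB, and absorbance was read at 515 nm. Inhibition % was taken as 100 minus growth %, and the mean across all lines was reported.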

CCRF-CEM = assay: Cytotoxicity against human CCRF-CEM cells assessed as cell growth at 10 uM; conditions: read-out: Activity; summary of the method: as §2
HL-60(TB) = assay: Cytotoxicity against human HL-60(TB) cells assessed as cell growth at 10 uM; conditions: read-out: Activity
Summary of the method: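 NCI 60-cell panel screen at a single concentration of 10 µM. Cells are grown in RPMI 1640 with 5% FBS and 2 mM L-glutamine and read by SRB protein staining at 515 nm. Percent growth is measured relative to time-zero and untreated controls; inhibition % is 100 minus growth %.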

K562 = assay: Cytotoxicity against human K562 cells assessed as cell growth at 10 uM; conditions: read-out: Activity; summary of the method: as §2
MOLT-4 = assay: Cytotoxicity against human MOLT4 cells assessed as cell growth at 10 uM; conditions: read-out: Activity; summary of the method: as §1
[3] = Cytotoxicity against human […] cells assessed as cell growth at 10 uM; conditions: read-out: Activity; summary of the method: as §1
SR = assay: Cytotoxicity against human SR cells assessed as cell growth at 10 uM; conditions: read-out: Activity; summary of the method: as §1
A549 = assay: Cytotoxicity against human A549 cells assessed as cell growth at 10 uM; conditions: read-out: Activity; summary of the method: as §2
EKVX = assay: Cytotoxicity against human EKVX cells assessed as cell growth at 10 uM; conditions: read-out: Activity; summary of the method: as §2
HOP-62 = assay: Cytotoxicity against human HOP62 cells assessed as cell growth at 10 uM; conditions: read-out: Activity; summary of the method: as §2
HOP-92 = assay: Cytotoxicity against human HOP92 cells assessed as cell growth at 10 uM; conditions: read-out: Activity; summary of the method: as §2
NCI-H226 = assay: Cytotoxicity against human NCI-H226 cells assessed as cell growth at 10 uM; conditions: read-out: Activity; summary of the method: as §1
NCI-H23 = assay: Cytotoxicity against human NCI-H23 cells assessed as cell growth at 10 uM; conditions: read-out: Activity; summary of the method: as §1
NCI-H322M = assay: Cytotoxicity against human NCI-H322M cells assessed as cell growth at 10 uM; conditions: read-out: Activity; summary of the method: as §1
NCI-H460 = assay: Cytotoxicity against human NCI-H460 cells assessed as cell growth at 10 uM; conditions: read-out: Activity; summary of the method: as §1
NCI-H522 = assay: Cytotoxicity against human NCI-H522 cells assessed as cell growth at 10 uM; conditions: read-out: Activity; summary of the method: as §1
COLO 205 = assay: Cytotoxicity against human COLO205 cells assessed as cell growth at 10 uM; conditions: read-out: Activity; summary of the method: as §2
HCC 2998 = assay: Cytotoxicity against human HCC2998 cells assessed as cell growth at 10 uM; conditions: read-out: Activity; summary of the method: as §2
HCT-116 = assay: Cytotoxicity against human HCT116 cells assessed as cell growth at 10 uM; conditions: read-out: Activity; summary of the method: as §2
HCT-15 = assay: Cytotoxicity against human HCT15 cells assessed as cell growth at 10 uM; conditions: read-out: Activity; summary of the method: as §2
HT-29 = assay: Cytotoxicity against human HT-29 cells assessed as cell growth at 10 uM; conditions: read-out: Activity; summary of the method: as §2
KM12 = assay: Cytotoxicity against human KM12 cells assessed as cell growth at 10 uM; conditions: read-out: Activity; summary of the method: as §1
SW-620 = assay: Cytotoxicity against human SW620 cells assessed as cell growth at 10 uM; conditions: read-out: Activity; summary of the method: as §1
SF-268 = assay: Cytotoxicity against human SF268 cells assessed as cell growth at 10 uM; conditions: read-out: Activity; summary of the method: as §1
SF-295 = assay: Cytotoxicity against human SF295 cells assessed as cell growth at 10 uM; conditions: read-out: Activity; summary of the method: as §1

SMILES: Cc1cc(O)cc(-c2nn(CC#N)cc2-c2ccnc(-c3ccc(C#N)cc3)c2)c1
- growth at 10 µM (SF-539): 76%
- growth at 10 µM (SNB-19): 85.2%
- growth at 10 µM (SNB-75): 46.3%
- growth at 10 µM (U-251): 91.5%
- growth at 10 µM (LOX IMVI): 81.9%
- growth at 10 µM (Malme-3M): 125%
- growth at 10 µM (M14): 90.3%
- growth at 10 µM (MDA-MB-435): 88.3%
- growth at 10 µM (SK-MEL-2): 78.5%
- growth at 10 µM (SK-MEL-28): 88.3%
- growth at 10 µM (SK-MEL-5): 58.4%
- growth at 10 µM (UACC-257): 94.2%
- growth at 10 µM (UACC-62): 62.3%
- growth at 10 µM (IGROV-1): 77.3%
- growth at 10 µM (OVCAR-3): 110%
- growth at 10 µM (OVCAR-4): 79.5%
- growth at 10 µM (OVCAR-5): 107%
- growth at 10 µM (OVCAR-8): 72.9%
- growth at 10 µM (NCI/ADR-RES): 77.7%
- growth at 10 µM (SK-OV-3): 88.5%
- growth at 10 µM (786-0): 77.9%
- growth at 10 µM (A498): 103%
- growth at 10 µM (ACHN): 65.2%
- growth at 10 µM (CAKI-1): 84.3%
- growth at 10 µM (RXF 393): 59.4%
- growth at 10 µM (SN12C): 73.5%
- growth at 10 µM (TK-10): 78.4%
- growth at 10 µM (UO-31): 60.1%
- growth at 10 µM (PC-3): 95.5%
- growth at 10 µM (DU-145): 96.3%
- growth at 10 µM (MCF7): 34.4%
- growth at 10 µM (MDA-MB-231): 67%
- growth at 10 µM [1]: 103%
- growth at 10 µM (BT-549): 84.8%
- growth at 10 µM (T47D): 29.2%
- growth at 10 µM (MDA-MB-468): 33.7%
- inhibition of growth at 10 µM [2]: 20.8%
- growth at 10 µM (CCRF-CEM): 81.2%
- growth at 10 µM (HL-60(TB)): 56.2%
- growth at 10 µM (K562): 70%
- growth at 10 µM (MOLT-4): 54.6%
- growth at 10 µM [3]: 70.2%
- growth at 10 µM (SR): 88.5%
- growth at 10 µM (A549): 83.2%
- growth at 10 µM (EKVX): 79.1%
- growth at 10 µM (HOP-62): 85.4%
- growth at 10 µM (HOP-92): 72.3%
- growth at 10 µM (NCI-H226): 79.8%
- growth at 10 µM (NCI-H23): 72.7%
- growth at 10 µM (NCI-H322M): 97.4%
- growth at 10 µM (NCI-H460): 104%
- growth at 10 µM (NCI-H522): 60.7%
- growth at 10 µM (COLO 205): 66.1%
- growth at 10 µM (HCC 2998): 92%
- growth at 10 µM (HCT-116): 65.7%
- growth at 10 µM (HCT-15): 70.4%
- growth at 10 µM (HT-29): 66.3%
- growth at 10 µM (KM12): 95.6%
- growth at 10 µM (SW-620): 119%
- growth at 10 µM (SF-268): 102%
- growth at 10 µM (SF-295): 91.3%
